Source: PubChem BioAssay (several laboratories)
This is a sample that favours compounds with a hit; in the whole collection about 2.6% have one here.
Rad51 HR inh: Rad51 (human) homologous recombination inhibition | hRad51 DNA strand exchange, fluorescence dequenching | 200,000 compounds, 0.085% hits | AID 1385 | inhibition, % at 10 µM;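 active = inhibition above 40% at the single screening dose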;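 note: 0% = DMSO control wells and 100% = blanks with heterologous ssDNA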
Target sequence (Q06609 whole entry, looked up): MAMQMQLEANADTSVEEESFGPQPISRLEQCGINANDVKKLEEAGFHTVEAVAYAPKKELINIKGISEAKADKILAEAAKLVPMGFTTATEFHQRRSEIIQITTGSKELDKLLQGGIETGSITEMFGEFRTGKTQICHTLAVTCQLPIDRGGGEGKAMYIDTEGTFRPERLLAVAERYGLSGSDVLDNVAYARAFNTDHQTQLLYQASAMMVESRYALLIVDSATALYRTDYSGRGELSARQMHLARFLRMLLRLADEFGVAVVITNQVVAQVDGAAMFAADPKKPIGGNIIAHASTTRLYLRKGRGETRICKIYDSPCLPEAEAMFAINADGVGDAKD
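Material: human Rad51–ssDNA filaments; Probe or stimulus: labelled 47-mer dsDNA for strand exchange; Doses: single 10 µM dose; Incubation: 37 °C 15-min filament assembly, 30-min compound preincubation, 15-min exchange; Technique: FRET fluorescence dequenching, excitation 485 nm, emission 520 nm; Measure: Fluorescence-based percent inhibition, control- and blank-normalised; Benchmarks: plate control and blank wells.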
KCC2 mod: modulates chloride dependent transport by human KCC2; Q9H2X9; KCC2 cells, thallium flux FluoZin-2 fluorescence; B-score of Tl+ flux slope (higher = more flux/activation; lower = inhibition) at 10 µM; 190,000 compounds, 2.2% hits; AID 1456;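 active = thallium flux slope and its plate-corrected score both differing from the plate sample mean at a set confidence after two filtering rounds, in either direction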;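 note: slope of fluorescence scaled to starting intensity during 10 to 20 s after thallium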
CHT block: inhibitors of human choline transporter CHT; Q9GZV3; CHT-expressing cells, membrane potential dye, choline response; stronger effect = lower value; B-score at 10 µM; 310,000 compounds, 0.86% hits; AID 488975;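 active = B-score over 3 SD under the library average, and starting fluorescence ratio not unusually high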;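 note: choline stimulus applied at its EC90 after an EC20 pre-addition; B-score computed on integrated fluorescence ratio after choline addition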
CHT allo act: allosterically activates the human high affinity choline transporter. Q9GZV3. CHT-expressing cells, membrane potential dye, choline EC20; stronger effect = higher value; LV-AA mutant CHT in HEK293 cells. B-score at 10 µM. 310,000 compounds, 0.49% hits;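 active = initial fluorescence not abnormally high and integrated response B-score, plate-corrected, over 3 SD above library mean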
KCC2 sec1: KCC2 (human) modulation, secondary assay | shares compounds with KCC2 mod | HEK293-KCC2, thallium flux, FluoZin2 fluorescence; stronger effect = higher value | normalised thallium flux (F/F0 slope) at 10 µM | 3,700 compounds, 15% hits | AID 1713;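 active = thallium flux slope above the same plate's solvent-only control mean plus 3 SD; inconclusive = the two replicate wells disagree; inactive = no significant difference from solvent-only control wells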
KCC2 bumet counter: thallium flux persisting under bumetanide in KCC2 cells, counter-screen secondary assay; shares compounds with KCC2 mod; HEK293-KCC2 + bumetanide/ouabain, thallium flux FluoZin2; stronger effect = higher value; normalized thallium flux at 10 µM; 3,700 compounds, 49% hits;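 active = thallium entry rate above the same plate's blocked-transporter control wells by more than 3 SD; inconclusive = the two repeat wells disagree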;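 note: raw slope of fluorescence over initial fluorescence between 10 and 20 s after thallium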
KCC2 secondary2: KCC2 (human) modulation, second secondary assay. shares compounds with KCC2 mod. HEK293-KCC2, thallium flux FluoZin2 fluorescence; actives lie on both sides; F/F0 rise rate, 10–20 s post-thallium. normalized thallium flux at 10 µM. 3,700 compounds, 23% hits;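 active = thallium flux slope more than 3 SD above or below the plate's solvent-only control mean, mostly below; inconclusive = the two repeat wells disagreed; inactive = no significant shift from solvent-only controls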;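 note: raw slope with 0.1% DMSO as baseline and bumetanide as block control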
HEK counter1: parental HEK flux effect, counter-screen. shares compounds with KCC2 mod. 3,700 compounds, 46% hits. AID 1716. thallium flux rate (normalised fluorescence) at 10 µM. HEK293 parental cells, thallium flux FluoZin2, ouabain; baseline-ratio fluorescence slope, 10–20 s after thallium;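 active = thallium flux rate significantly above the same plate's solvent-only control wells, beyond their mean plus 3 SD; inconclusive = the two replicate wells gave conflicting results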
KCC2 retest ouab: confirmation of human KCC2 modulators with ouabain; 3,700 compounds, 48% hits; raw Tl+ flux slope (below DMSO = inhibition, above = activation) at 10 µM; AID 1717; shares compounds with KCC2 mod; HEK293-KCC2, thallium flux FluoZin2 fluorescence; bidirectional: low = inhibitor, high = activator;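 active = thallium flux slope beyond 3 SD from same-plate DMSO control mean in most replicates, usually higher, sometimes lower; inconclusive = repeat tests gave conflicting results; inactive = no significant difference from controls in most replicates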;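 note: slope of initial-normalized fluorescence between seconds 10 and 20 after thallium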
HEK293 Tl flux2: counter-screen for KCC2 modulators: effect in parental HEK293 cells; shares compounds with KCC2 mod; 3,700 compounds, 33% hits; thallium flux FluoZin-2 fluorescence slope; AID 1718; thallium flux slope at 10 µM;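 active = thallium flux slope above the same plate's solvent-control mean plus 3 SD in both duplicate wells; inconclusive = duplicate wells that disagreed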;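 note: run without ouabain in cells lacking the KCC2 cotransporter; slope of fluorescence scaled to its starting value between 10 and 20 s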
* = called active by the depositor.

Results for COCCCn1cc(C(=O)c2cc(OC)ccc2OCC(=O)N2CCCCC2C)cc(C#N)c1=O (stereo not drawn) ?
Rad51 HR inh: -9; KCC2 mod: 0.59; CHT block: inactive; CHT allo act: inactive

Results for COC(=O)c1ccc(N(C(=O)CNC(=O)c2ccco2)C(C(=O)NC2CCCC2)c2ccco2)cc1 (stereo not drawn) ?
Rad51 HR inh: -4; CHT block: inactive; CHT allo act: inactive

What do the screens show for `COc1ccc(-c2cc(=O)oc3c(C)c(OCC(=O)NCCCn4ccnc4)ccc23)cc1`?
CHT block: inactive; CHT allo act: inactive

How did CCCCn1c(NS(=O)(=O)c2ccc(C)cc2)c(S(=O)(=O)c2ccccc2)c2nc3ccccc3nc21 do in these assays?
Rad51 HR inh: -3; KCC2 mod: -6.5*; CHT block: inactive; CHT allo act: inactive; KCC2 sec1: 0.009; KCC2 bumet counter: 0.017*; KCC2 secondary2: 0.033; HEK counter1: inconclusive; KCC2 retest ouab: inconclusive; HEK293 Tl flux2: 0.011

What do the screens show for `COc1cc(N)c(C(=O)c2nccc3cc(OC)c(OC)cc23)cc1OC`?
CHT block: inactive; CHT allo act: inactive

What do the screens show for `CCCCc1n[nH]c(=S)n1Cc1ccc(Cl)cc1`?
Rad51 HR inh: 6; KCC2 mod: 4.2*; CHT block: inactive; CHT allo act: inactive; KCC2 sec1: 0.0088; KCC2 bumet counter: 0.017*; KCC2 secondary2: 0.034; HEK counter1: 0.0094*; KCC2 retest ouab: 0.022; HEK293 Tl flux2: 0.011

Results for CC(C)Cn1c(-c2ccc(Br)cc2)c[nH]c1=S ?
Rad51 HR inh: -12; KCC2 mod: 22*; CHT block: inactive; CHT allo act: inactive; KCC2 sec1: 0.0067; KCC2 bumet counter: 0.028*; KCC2 secondary2: inconclusive; HEK counter1: 0.025*; KCC2 retest ouab: 0.029*; HEK293 Tl flux2: 0.025*

What do the screens show for `CCCCC(=O)NC(=S)NNC(=O)c1ccc(Cl)cc1Cl`?
Rad51 HR inh: 0; KCC2 mod: 33*; KCC2 sec1: 0.0099*; KCC2 bumet counter: 0.069*; KCC2 secondary2: 0.04*; HEK counter1: 0.048*; KCC2 retest ouab: 0.057*; HEK293 Tl flux2: 0.029*

Results for Cc1ccc(C)c2nc(SCC(=O)N3CCCc4ccccc43)c(C#N)cc12 ?
Rad51 HR inh: -5; CHT block: inactive; CHT allo act: inactive

How did CC(=O)NNC(=O)CC(=O)Nc1nc(C23CC4CC(CC(C4)C2)C3)cs1 do in these assays?
KCC2 mod: -0.59; CHT block: inactive; CHT allo act: inactive

Results for Cn1c(Sc2ccc(C(F)(F)F)cc2[N+](=O)[O-])nnc1-c1ccccc1 ?
Rad51 HR inh: -4; KCC2 mod: -5.3*; CHT block: inactive; CHT allo act: inactive; KCC2 sec1: 0.0076; KCC2 bumet counter: 0.0063; KCC2 secondary2: 0.034; HEK counter1: 0.0045; KCC2 retest ouab: 0.019; HEK293 Tl flux2: 0.011

How did COc1cccc(CCc2nnc(CCC(=O)N3CCN(Cc4ccccn4)CC3)o2)c1 do in these assays?
KCC2 mod: 0.63; CHT block: inactive; CHT allo act: inactive

Results for O=C(CSc1ccc(-c2ccc(F)cc2)nn1)N1CCCCC1 ?
Rad51 HR inh: 4; KCC2 mod: -5.3*; CHT block: inactive; CHT allo act: inactive; KCC2 sec1: 0.0063; KCC2 bumet counter: 0.005; KCC2 secondary2: 0.026; HEK counter1: 0.0075; KCC2 retest ouab: 0.014*; HEK293 Tl flux2: 0.01

What do the screens show for `Cc1onc(-c2c(Cl)cccc2Cl)c1NC(=O)NC1CCSC1` (stereo not drawn)?
Rad51 HR inh: 3; KCC2 mod: -1; CHT block: inactive; CHT allo act: inactive

How did O=c1c2sc3ccccc3c2[nH]c(=S)n1CCN1CCOCC1 do in these assays?
Rad51 HR inh: 6; KCC2 mod: 8.6*; CHT block: inactive; CHT allo act: inactive; KCC2 sec1: 0.017; KCC2 bumet counter: 0.017*; KCC2 secondary2: 0.033; HEK counter1: 0.019*; KCC2 retest ouab: 0.024*; HEK293 Tl flux2: 0.02*

What do the screens show for `COCC(C)n1c(C)cc(C(=O)CSc2ccc(NC(C)=O)cc2)c1C` (stereo not drawn)?
Rad51 HR inh: 10; KCC2 mod: -5.8*; CHT block: inactive; CHT allo act: inactive; KCC2 sec1: 0.0082; KCC2 bumet counter: 0.0056; KCC2 secondary2: 0.035; HEK counter1: 0.0079; KCC2 retest ouab: 0.02; HEK293 Tl flux2: 0.012

How did O=C(CNC(=O)c1cccs1)NC1=NCCS1 do in these assays?
Rad51 HR inh: 3; KCC2 mod: 2.9*; CHT block: inactive; CHT allo act: inactive; KCC2 sec1: 0.0057; KCC2 bumet counter: 0.0049; KCC2 secondary2: 0.03; HEK counter1: 0.008; KCC2 retest ouab: 0.019; HEK293 Tl flux2: 0.011

What do the screens show for `CCn1c(-c2ccc(C(C)(C)C)cc2)n[nH]c1=S`?
Rad51 HR inh: -6; KCC2 mod: 6.8*; CHT block: inactive; CHT allo act: inactive; KCC2 sec1: inconclusive; KCC2 bumet counter: 0.03*; KCC2 secondary2: 0.036; HEK counter1: inconclusive; KCC2 retest ouab: 0.032*; HEK293 Tl flux2: inconclusive

How did N#Cc1nc(Cc2ccccc2)oc1NCc1ccccc1Cl do in these assays?
KCC2 mod: -2.9*; CHT block: inactive; CHT allo act: inactive; KCC2 sec1: 0.0075; KCC2 bumet counter: 0.0058; KCC2 secondary2: 0.03; HEK counter1: 0.0057*; KCC2 retest ouab: 0.016*; HEK293 Tl flux2: 0.0099

Results for C=CCn1c(SCC#N)nc2c(c1=O)C(C)(C)Cc1ccccc1-2 ?
KCC2 mod: -0.13; CHT block: inactive; CHT allo act: inactive; KCC2 sec1: 0.0061; KCC2 bumet counter: 0.005; KCC2 secondary2: 0.031; HEK counter1: inconclusive; KCC2 retest ouab: 0.018; HEK293 Tl flux2: 0.009

Results for O=C(/C=C/c1ccco1)NC(=S)Nc1ccccc1N1CCCC1 ?
Rad51 HR inh: 1; KCC2 mod: 3.2*; CHT block: inactive; CHT allo act: inactive; KCC2 sec1: 0.012; KCC2 bumet counter: 0.028*; KCC2 secondary2: 0.032; HEK counter1: 0.011*; KCC2 retest ouab: 0.023; HEK293 Tl flux2: 0.01
